{"source": "paper PMC5148661", "about": "(ACS infectious diseases, 2016)", "key": {"CYP2D6": {"biological_target": "CYP2D6 (Homo sapiens, UniProt P10635)", "sequence (P10635 whole entry, canonical isoform)": "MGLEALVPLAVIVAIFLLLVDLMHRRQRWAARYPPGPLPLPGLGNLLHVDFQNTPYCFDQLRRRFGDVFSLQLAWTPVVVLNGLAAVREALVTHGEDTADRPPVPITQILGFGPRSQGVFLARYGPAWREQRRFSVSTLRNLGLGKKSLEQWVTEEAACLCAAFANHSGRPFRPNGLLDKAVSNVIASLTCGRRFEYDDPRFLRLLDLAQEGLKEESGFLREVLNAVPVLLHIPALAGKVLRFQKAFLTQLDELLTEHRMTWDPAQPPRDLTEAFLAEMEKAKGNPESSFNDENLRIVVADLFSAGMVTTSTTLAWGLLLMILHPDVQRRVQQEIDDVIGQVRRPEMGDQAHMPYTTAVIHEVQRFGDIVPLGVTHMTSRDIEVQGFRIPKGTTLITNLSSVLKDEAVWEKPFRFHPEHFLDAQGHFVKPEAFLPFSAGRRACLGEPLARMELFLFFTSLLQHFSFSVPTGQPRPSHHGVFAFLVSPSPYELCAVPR", "assay": "reversible cytochrome P450 inhibition", "type": "in vitro ADME", "outline": "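Reversible inhibition of human CYP isoforms tested with isoform-specific probe substrates. Time-dependent (mechanism-based) inhibition was also assessed.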"}, "Na_V1.5 channel": {"biological_target": "Na_V1.5 channel (Homo sapiens, UniProt Q14524)", "assay": "Na_V1.5 channel assay", "type": "cell-based", "outline": "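Channel activity measured by IonWorks automated patch-clamp electrophysiology at a contract lab.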"}, "P. vivax DHODH": {"biological_target": "P. vivax DHODH (Plasmodium vivax, UniProt A5K1N1)", "sequence (A5K1N1 160-572)": "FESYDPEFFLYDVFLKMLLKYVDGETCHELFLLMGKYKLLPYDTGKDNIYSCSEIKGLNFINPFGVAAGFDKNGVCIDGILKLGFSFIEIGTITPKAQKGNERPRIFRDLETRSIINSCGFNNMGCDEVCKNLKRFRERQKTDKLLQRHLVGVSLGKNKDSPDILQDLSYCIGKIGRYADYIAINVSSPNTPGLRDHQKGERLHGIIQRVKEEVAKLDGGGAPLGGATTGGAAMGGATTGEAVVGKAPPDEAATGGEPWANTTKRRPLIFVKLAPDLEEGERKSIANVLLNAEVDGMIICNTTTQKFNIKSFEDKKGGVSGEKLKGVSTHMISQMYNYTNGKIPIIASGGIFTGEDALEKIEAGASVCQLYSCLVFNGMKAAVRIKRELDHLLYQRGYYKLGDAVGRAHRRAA", "assay": "DHODH inhibition, DCIP-based assay", "type": "biochemical"}, "[1]": {"assay": "metabolic stability in liver microsomes", "type": "in vitro ADME", "details": "rat"}, "[2]": {"assay": "pharmacokinetics after IV and oral dosing", "type": "in vivo, rats", "outline": "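Single IV and oral doses were given. Mice and rats received about 2 mg/kg IV and 5–50 mg/kg orally, with blood sampled over 30–48 h from 2 mice per time point or 2 rats. Dogs received 1 mg/kg by each route (n=3). Plasma was separated by centrifugation and assayed by LC/MS, and parameters were derived non-compartmentally.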"}, "[3]": {"tested_on": "P. falciparum field isolates", "assay": "P. falciparum clinical isolates", "type": "cell-based", "details": "Plasmodium falciparum, 72 h, read-out: unbound EC50"}, "Ames tester strains": {"tested_on": "Ames tester strains", "assay": "GLP Ames 5 strain test", "details": "with and without metabolic activation"}, "P. falciparum 3D7": {"tested_on": "P. falciparum 3D7", "assay": "whole cell P. falciparum 3D7 blood stage 72 h assay, albumax media", "type": "cell-based", "details": "for EC50: Plasmodium falciparum, 3D7, 72 h"}, "[4]": {"tested_on": "P. falciparum Pf3D7^0087/N9", "assay": "P. falciparum SCID mouse efficacy model", "type": "in vivo"}, "[5]": {"assay": "P. falciparum SCID mouse efficacy model", "type": "in vivo", "details": "NOD-scid IL-2Rγnull (NSG), mouse, blood, oral"}, "physchem": {"assay": "physchem", "type": "physicochemical"}, "[6]": {"assay": "cytotoxicity against a human cell line", "type": "cell-based", "details": "human, HepG2 cells"}, "Human HepG2 cells": {"tested_on": "Human HepG2 cells", "assay": "cytotoxicity against a human cell line", "type": "cell-based"}, "[7]": {"tested_on": "set of 100 human channels and enzymes", "assay": "CEREP diversity panel", "details": "10 μM ([…])"}, "Rat DHODH": {"biological_target": "Rat DHODH (Rattus norvegicus, UniProt Q63707)", "sequence (Q63707 whole entry)": "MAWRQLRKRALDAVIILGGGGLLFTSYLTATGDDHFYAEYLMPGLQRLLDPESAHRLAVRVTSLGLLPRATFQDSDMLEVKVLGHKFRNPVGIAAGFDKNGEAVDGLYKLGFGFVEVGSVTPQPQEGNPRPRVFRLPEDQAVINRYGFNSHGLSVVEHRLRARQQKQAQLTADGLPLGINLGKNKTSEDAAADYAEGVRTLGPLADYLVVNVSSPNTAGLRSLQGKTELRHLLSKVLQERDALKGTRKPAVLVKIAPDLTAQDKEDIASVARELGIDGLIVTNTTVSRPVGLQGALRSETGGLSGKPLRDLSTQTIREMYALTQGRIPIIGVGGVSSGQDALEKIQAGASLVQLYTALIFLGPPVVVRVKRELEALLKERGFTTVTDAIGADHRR", "assay": "DHODH inhibition, DCIP-based assay", "type": "biochemical"}, "[8]": {"assay": "metabolic stability in liver microsomes", "type": "in vitro ADME", "details": "dog"}, "[9]": {"assay": "rat 7-day exploratory toxicity study", "type": "in vivo", "details": "rat 7-day exploratory toxicity study (data not shown)"}, "Caco-2 cell monolayers": {"tested_on": "Caco-2 cell monolayers", "assay": "Caco-2 cell permeability", "type": "in vitro ADME", "details": "both directions"}, "[10]": {"tested_on": "P. cynomolgi large and small forms", "assay": "P. cynomolgi liver stage assay in primary rhesus monkey hepatocytes", "type": "cell-based", "details": "concentrations at or below 10 μM; human serum-based media"}, "[11]": {"biological_target": "P. berghei DHODH (PbDHODH) (Plasmodium berghei, UniProt A0A509AEH5)", "sequence (A0A509AEH5 132-517)": "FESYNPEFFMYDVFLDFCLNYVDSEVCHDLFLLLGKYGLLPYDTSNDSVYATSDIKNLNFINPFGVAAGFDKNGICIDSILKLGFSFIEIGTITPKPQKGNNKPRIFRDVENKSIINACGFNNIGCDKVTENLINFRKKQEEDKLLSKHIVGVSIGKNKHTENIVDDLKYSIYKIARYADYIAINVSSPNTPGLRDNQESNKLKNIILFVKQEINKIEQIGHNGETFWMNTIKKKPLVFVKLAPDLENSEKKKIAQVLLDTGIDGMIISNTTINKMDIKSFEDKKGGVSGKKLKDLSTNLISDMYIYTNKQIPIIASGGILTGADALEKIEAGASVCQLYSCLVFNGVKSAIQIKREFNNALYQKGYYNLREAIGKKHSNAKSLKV", "assay": "DHODH inhibition, DCIP-based assay", "type": "biochemical"}, "P. falciparum DHODH": {"biological_target": "P. falciparum DHODH (Plasmodium falciparum, UniProt Q08210)", "sequence (Q08210 158-569 limits assumed)": "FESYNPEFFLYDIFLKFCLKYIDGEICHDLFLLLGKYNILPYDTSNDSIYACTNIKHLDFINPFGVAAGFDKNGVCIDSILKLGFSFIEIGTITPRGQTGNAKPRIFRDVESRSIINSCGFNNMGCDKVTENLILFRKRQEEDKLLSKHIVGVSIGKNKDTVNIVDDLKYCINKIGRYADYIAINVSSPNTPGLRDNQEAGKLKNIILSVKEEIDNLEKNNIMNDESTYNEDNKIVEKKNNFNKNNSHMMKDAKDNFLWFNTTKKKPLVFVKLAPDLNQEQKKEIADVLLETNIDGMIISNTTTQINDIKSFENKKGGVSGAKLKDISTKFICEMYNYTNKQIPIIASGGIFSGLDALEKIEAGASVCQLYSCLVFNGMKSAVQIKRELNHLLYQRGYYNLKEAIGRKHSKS", "assay": "DHODH inhibition, DCIP-based spectrophotometric steady-state assay", "type": "biochemical"}, "[12]": {"tested_on": "D10w/yDHODH P. falciparum cell line", "assay": "growth inhibition of transgenic P. falciparum expressing yeast DHODH", "type": "cell-based", "outline": "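D10 parasites transfected with yeast DHODH were grown in human erythrocytes in RPMI 1640 with 0.5% Albumax II. EC50 came from a 72 h dose–response growth assay read by SYBR Green DNA fluorescence.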"}, "Dog DHODH": {"biological_target": "Dog DHODH (Canis lupus familiaris, UniProt A0A8I3MWX2)", "sequence (A0A8I3MWX2 1-406)": "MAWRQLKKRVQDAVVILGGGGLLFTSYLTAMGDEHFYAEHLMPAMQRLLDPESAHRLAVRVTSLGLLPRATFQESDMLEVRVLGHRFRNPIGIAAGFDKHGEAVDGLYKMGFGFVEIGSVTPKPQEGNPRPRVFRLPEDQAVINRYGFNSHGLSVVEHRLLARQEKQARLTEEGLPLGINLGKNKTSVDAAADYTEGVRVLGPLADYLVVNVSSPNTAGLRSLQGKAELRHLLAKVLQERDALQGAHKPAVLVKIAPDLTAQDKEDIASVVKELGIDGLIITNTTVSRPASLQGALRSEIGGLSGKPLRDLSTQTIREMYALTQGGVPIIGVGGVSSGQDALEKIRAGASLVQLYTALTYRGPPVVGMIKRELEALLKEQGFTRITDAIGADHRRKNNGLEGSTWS", "assay": "DHODH inhibition, DCIP-based assay", "type": "biochemical"}, "[13]": {"tested_on": "P. falciparum Dd2 isolates selected for resistance to DSM265", "assay": "activity on DSM265-selected resistant lines", "type": "cell-based", "details": "G181C PfDHODH mutant line and 3-fold DHODH gene amplification line"}, "P. vivax field isolates": {"tested_on": "P. vivax field isolates", "assay": "ex vivo 48 h schizont maturation assay", "type": "cell-based", "outline": "(§1)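 Field isolates came from patients at malaria clinics in Timika, Papua, Indonesia, and were tested in a 48 h schizont maturation assay adapted from the WHO microtest at 2% hematocrit. P. falciparum was run in RPMI 1640 with 10% AB+ human serum. P. vivax was run in McCoy's 5A with 20% AB+ human serum.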"}, "[14]": {"assay": "metabolic stability in liver microsomes", "type": "in vitro ADME", "details": "human"}, "hERG channel": {"biological_target": "hERG channel (Homo sapiens, UniProt Q12809)", "sequence (Q12809 whole entry)": "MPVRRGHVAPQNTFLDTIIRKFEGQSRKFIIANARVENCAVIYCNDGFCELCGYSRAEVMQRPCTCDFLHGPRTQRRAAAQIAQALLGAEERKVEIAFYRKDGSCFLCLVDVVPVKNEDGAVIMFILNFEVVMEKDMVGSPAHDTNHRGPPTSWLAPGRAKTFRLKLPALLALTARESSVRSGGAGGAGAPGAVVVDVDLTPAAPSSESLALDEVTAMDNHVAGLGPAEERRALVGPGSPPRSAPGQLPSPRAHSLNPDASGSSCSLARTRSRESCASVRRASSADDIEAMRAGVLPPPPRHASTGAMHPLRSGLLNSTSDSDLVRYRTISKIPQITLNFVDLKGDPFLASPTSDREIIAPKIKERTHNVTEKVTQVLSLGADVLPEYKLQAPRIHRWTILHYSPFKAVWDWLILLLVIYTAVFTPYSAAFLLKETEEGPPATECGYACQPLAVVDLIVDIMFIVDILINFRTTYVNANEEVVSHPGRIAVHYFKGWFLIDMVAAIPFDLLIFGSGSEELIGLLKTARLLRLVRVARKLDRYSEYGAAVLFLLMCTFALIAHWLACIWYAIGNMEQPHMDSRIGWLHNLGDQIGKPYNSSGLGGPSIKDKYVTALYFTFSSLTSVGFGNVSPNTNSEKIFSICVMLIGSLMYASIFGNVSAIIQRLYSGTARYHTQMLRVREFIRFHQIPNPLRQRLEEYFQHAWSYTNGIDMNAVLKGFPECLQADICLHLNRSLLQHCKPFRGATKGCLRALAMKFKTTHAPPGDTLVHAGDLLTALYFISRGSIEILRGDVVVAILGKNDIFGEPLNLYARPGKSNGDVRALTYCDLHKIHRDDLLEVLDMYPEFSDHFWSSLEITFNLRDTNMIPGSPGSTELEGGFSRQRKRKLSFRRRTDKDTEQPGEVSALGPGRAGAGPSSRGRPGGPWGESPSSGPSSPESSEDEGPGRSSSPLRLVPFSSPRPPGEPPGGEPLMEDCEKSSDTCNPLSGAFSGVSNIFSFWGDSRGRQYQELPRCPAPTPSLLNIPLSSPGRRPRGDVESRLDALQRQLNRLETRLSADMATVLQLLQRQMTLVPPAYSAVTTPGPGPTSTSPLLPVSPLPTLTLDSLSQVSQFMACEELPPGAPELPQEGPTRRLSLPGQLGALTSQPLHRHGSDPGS", "assay": "hERG channel patch clamp", "type": "cell-based", "details": "for IC50: hERG IC50, partial dose response curve", "outline": "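hERG current measured by IonWorks automated patch-clamp electrophysiology at a contract lab. Top concentration tested was 33 μM.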"}, "Minipig DHODH": {"biological_target": "Minipig DHODH (Sus scrofa, UniProt F1S3B0)", "sequence (F1S3B0 1-395)": "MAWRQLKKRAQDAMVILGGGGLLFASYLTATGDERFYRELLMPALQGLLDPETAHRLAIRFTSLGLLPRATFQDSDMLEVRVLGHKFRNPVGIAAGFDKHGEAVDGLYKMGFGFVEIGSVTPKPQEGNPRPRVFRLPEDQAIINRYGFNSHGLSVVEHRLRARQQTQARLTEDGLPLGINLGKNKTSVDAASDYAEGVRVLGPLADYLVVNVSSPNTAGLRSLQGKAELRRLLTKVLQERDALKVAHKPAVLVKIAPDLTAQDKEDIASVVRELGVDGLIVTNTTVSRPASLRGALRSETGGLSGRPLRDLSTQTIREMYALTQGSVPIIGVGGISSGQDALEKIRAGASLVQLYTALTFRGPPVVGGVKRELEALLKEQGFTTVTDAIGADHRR", "assay": "DHODH inhibition, DCIP-based assay", "type": "biochemical"}, "[15]": {"assay": "incubation in cryopreserved hepatocytes", "type": "in vitro ADME, human", "details": "10 μM over 120 minutes", "outline": "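Human cryopreserved hepatocytes at 1 × 10^6 cells/mL were incubated with test compound at 10 μM. Metabolites were assigned by accurate mass measurement.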"}, "Mouse DHODH": {"biological_target": "Mouse DHODH (Mus musculus, UniProt O35435)", "sequence (O35435 whole entry)": "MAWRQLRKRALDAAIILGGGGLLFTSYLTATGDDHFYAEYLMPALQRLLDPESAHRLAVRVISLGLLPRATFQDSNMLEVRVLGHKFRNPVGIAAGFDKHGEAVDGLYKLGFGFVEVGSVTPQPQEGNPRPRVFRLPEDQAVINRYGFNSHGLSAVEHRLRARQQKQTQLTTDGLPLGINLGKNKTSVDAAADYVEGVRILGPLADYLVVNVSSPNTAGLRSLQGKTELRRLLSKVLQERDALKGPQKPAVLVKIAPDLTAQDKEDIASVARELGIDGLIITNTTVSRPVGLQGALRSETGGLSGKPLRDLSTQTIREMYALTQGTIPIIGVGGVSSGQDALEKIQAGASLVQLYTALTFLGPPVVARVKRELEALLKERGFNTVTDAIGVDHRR", "assay": "DHODH inhibition, DCIP-based assay", "type": "biochemical"}, "[16]": {"assay": "kinetic solubility in pH 6.5 buffer", "type": "physicochemical", "details": "aqueous buffer pH 6.5, pH 6.5"}, "[17]": {"tested_on": "P. falciparum field isolates", "assay": "ex vivo 48 h schizont maturation assay", "type": "cell-based", "details": "Plasmodium falciparum, read-out: unbound EC50", "outline": "as §1"}}, "note": "Several values for one entry are separate records, joined by “and”; a condition that tells them apart may be missing. Equal values may be shown once. Read-outs that look alike come from different tables or passages of the source.", "data": [{"smiles": "Cc1cc(Nc2ccc(C(F)(F)F)nc2)n2nc(C(C)(F)F)nc2n1", "note": "[DSM421, 2-(1,1-Difluoroethyl)-5-methyl-N-(6-(trifluoromethyl)pyridin-3-yl)-[1,2,4]triazolo[1,5-a]pyrimidin-7-amine]", "values": [{"measurement": "inhibition at 20 µM", "setting": "CYP2D6", "result": 45, "unit": "%"}, {"measurement": "activity on Na_V1.5 channel", "setting": "Na_V1.5 channel", "result": "no activity"}, {"measurement": "IC50", "setting": "P. vivax DHODH", "result": 94, "unit": "nM"}, {"measurement": "fold lower activity (higher IC50) on P. vivax DHODH than PfDHODH", "setting": "P. vivax DHODH", "result": 2, "unit": "fold"}, {"measurement": "microsomal CLint at 1 μM", "setting": "[1]", "result": "< 7", "unit": "µL/min/mg"}, {"measurement": "half-life", "setting": "[2]; rat, plasma", "result": "~300", "unit": "min"}, {"measurement": "Vd", "setting": "[2]; rat, plasma, iv, 2 mg/kg", "result": 0.8, "unit": "L/kg"}, {"measurement": "clearance", "setting": "[2]; rat, plasma, iv, 2 mg/kg", "result": 2.4, "unit": "mL/min/kg"}, {"measurement": "Tmax", "setting": "[2]; rat, plasma, po", "result": "1.8 to 7.5", "unit": "h"}, {"measurement": "bioavailability", "setting": "[2]; rat, plasma, po, 4.3 mg/kg", "result": "~80", "unit": "%"}, {"measurement": "fold increase of plasma AUC", "setting": "[2]; rats, oral 4.3 to 53.7 mg/kg, for a 12-fold increase in dose", "result": 31, "unit": "fold"}, {"measurement": "EC50", "setting": "[3]", "result": 12, "unit": "nM"}, {"measurement": "GLP Ames 5 strain test result", "setting": "Ames tester strains", "result": "no obvious cytotoxicity in any tester strain at any tested dose level"}, {"measurement": "fold less potent than DSM265 against P. falciparum 3D7 parasites", "setting": "P. falciparum 3D7", "result": 3, "unit": "fold"}, {"measurement": "fold lower intrinsic potency than DSM265 based on unbound concentrations", "setting": "P. falciparum 3D7; 48 and 72 h in vitro assays", "result": 10, "unit": "fold"}, {"measurement": "EC50", "setting": "P. falciparum 3D7; read-out: Pf3D7 EC50", "result": 14, "unit": "nM"}, {"measurement": "EC50", "setting": "P. falciparum 3D7; read-out: unbound EC50", "result": 7, "unit": "nM"}, {"measurement": "tolerability", "setting": "[4]; SCID mice, oral QD 4 days", "result": "well tolerated and no adverse reactions were noted"}, {"measurement": "Cav at ED90", "setting": "[4]; blood", "result": 0.53, "unit": "µg/mL"}, {"measurement": "Cmin at 5 mg/kg/day", "setting": "[4]; blood", "result": 0.33, "unit": "µg/mL"}, {"measurement": "Cmin at ED90", "setting": "[4]; blood", "result": 0.1, "unit": "µg/mL"}, {"measurement": "ED90 24 h after the last dose", "setting": "[4]; oral QD for 4 days", "result": 2.6, "unit": "mg/kg/day"}, {"measurement": "dose giving maximum parasite killing", "setting": "[4]; oral QD for 4 days", "result": "≥ 5", "unit": "mg/kg/day"}, {"measurement": "AUC(0-t)", "setting": "[5]; 2.6 mg/kg/day", "result": 12900, "unit": "ng·h/mL"}, {"measurement": "AUC(0-t)", "setting": "[5]; 5 mg/kg/day", "result": 30800, "unit": "ng·h/mL"}, {"measurement": "logD", "setting": "physchem; pH 7.4, measured Log D7.4, text (Table S6)", "result": 2.36}, {"measurement": "measured Log D7.4", "setting": "physchem; text (Table S6)", "result": 2.4}, {"measurement": "EC50", "setting": "[6]", "result": "> 50", "unit": "µM"}, {"measurement": "selectivity window HepG2 over activity against P. falciparum", "setting": "Human HepG2 cells", "result": "600-5000 fold"}, {"measurement": "inhibition in CEREP diversity panel", "setting": "[7]", "result": "no significant inhibition"}, {"measurement": "IC50", "setting": "Rat DHODH", "result": 22, "unit": "µM"}, {"measurement": "fold reduction of inhibitory activity in comparison to DSM265", "setting": "Rat DHODH; rodent (rat) enzyme", "result": 10, "unit": "fold"}, {"measurement": "microsomal CLint at 1 μM", "setting": "[8]", "result": "< 7", "unit": "µL/min/mg"}, {"measurement": "tolerability", "setting": "[9]", "result": "well tolerated"}, {"measurement": "permeability across Caco-2 cell monolayers", "setting": "Caco-2 cell monolayers", "result": "high in both directions with no evidence for significant efflux"}, {"measurement": "radical cure activity, liver stage", "setting": "[10]", "result": "did not show radical cure activity"}, {"measurement": "IC50", "setting": "[11]", "result": 5, "unit": "µM"}, {"measurement": "fold less active against PbDHODH than PfDHODH", "setting": "[11]", "result": 100, "unit": "fold"}, {"measurement": "IC50", "setting": "P. falciparum DHODH", "result": 53, "unit": "nM"}, {"measurement": "inhibition of D10w/yDHODH line", "setting": "[12]", "result": "did not inhibit this line"}, {"measurement": "EC50", "setting": "[12]; read-out: EC50 on D10 cells transfected with yeast DHODH", "result": "> 10", "unit": "µM"}, {"measurement": "IC50", "setting": "Dog DHODH", "result": 35, "unit": "µM"}, {"measurement": "fold reduction of inhibitory activity in comparison to DSM265", "setting": "Dog DHODH; dog enzyme", "result": 2.2, "unit": "fold"}, {"measurement": "cross resistance on DSM265-resistant Dd2 lines", "setting": "[13]", "result": "shares cross resistance with DSM265"}, {"measurement": "sensitivity of P. vivax versus P. falciparum field isolates", "setting": "P. vivax field isolates", "result": "equivalent activity towards both species"}, {"measurement": "microsomal CLint at 1 μM", "setting": "[14]", "result": "< 7", "unit": "µL/min/mg"}, {"measurement": "concentration giving 20% hERG inhibition", "setting": "hERG channel", "result": "~ 10 μM and 3.6 μg/mL"}, {"measurement": "IC50", "setting": "hERG channel", "result": 26.2, "unit": "µM"}, {"measurement": "IC50", "setting": "hERG channel; maximum concentration 33 μM", "result": 26.2, "unit": "µM"}, {"measurement": "IC50", "setting": "Minipig DHODH", "result": "> 100", "unit": "µM"}, {"measurement": "degradation in human hepatocyte incubations", "setting": "[15]", "result": "minimal degradation"}, {"measurement": "IC50", "setting": "Mouse DHODH", "result": 18, "unit": "µM"}, {"measurement": "fold reduction of inhibitory activity in comparison to DSM265", "setting": "Mouse DHODH; rodent (mouse) enzyme", "result": 10, "unit": "fold"}, {"measurement": "solubility kinetic", "setting": "[16]", "result": "> 100", "unit": "µg/mL"}, {"measurement": "EC50", "setting": "[17]", "result": 23, "unit": "nM"}]}]}
